# Measured values from the RNAGym collection of RNA variant scans (doi:10.1126/science.aae0568).
# This sample holds only a part of the variants without activity.
# B1: tRNA (parent)
# chain: GUUCCGUUGGCGUAAUGGUAACGCGUCUCCCUCCUAAGGAGAAGACUGCGGGUUCGAGUCCCGUACGGAACG
# Variants of: B1
# Experiment: yeast fitness relative to wild type (ratio to wild type); higher = fitter; tRNA-Arg(CCU), competitive growth, 37 C, YPD
# Procedure, shortened: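 Gene amplicons from the start population and from each of six end populations were read by 100-nucleotide paired-end sequencing. Those end populations came from pooled Saccharomyces cerevisiae strains carrying tRNA-Arg(CCU) gene variants at the native locus, competed in YPD at 37°C for 24 hours. Fitness relative to wild type was worked out from changes in genotype frequencies. Genotypes needed ≥ 100 starting reads, and estimates < 0.5 were set to 0.5.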
row,Variant,yeast fitness
1,U8C C27G G39C,≤ 0.5
2,U8A C24G A43G C49U,≤ 0.5
3,U8A G18C G25C A57U C60U C61A,≤ 0.5
4,U8A A40U G52C,0.573
5,U8A U47A C60A,≤ 0.5
6,U8C A15C,0.848
7,U8A C30A A65G,0.543
8,U8A G12C U47A C62U,0.545
9,U8C C22U C30U C33U A45C,≤ 0.5
10,U8A U19C A21C C66U,≤ 0.5
11,U8C C22U C31U C60A,≤ 0.5
12,U8A A69U,0.719
13,U8A A69G,0.604
14,U8A A69C,0.915
15,U8A C33G A42U A43U C49U A65C G68C,≤ 0.5
16,U8C A15U U28A C33G,≤ 0.5
17,U8A A42U C62A A70C,≤ 0.5
18,U8A C11G C34G,0.624
19,U8A C46U A57C,0.635
20,U8A A57U,0.502
21,U8A C29G A40G,0.639
22,U8A A20C C62A,≤ 0.5
23,U8A A36U G48C,0.668
24,U8A G17A C22U C24U U28C U54G A57C C62U,≤ 0.5

row,Variant,yeast fitness
1,U8C A20G C66U,0.624
2,U8C A57G C66U,0.704
3,U8A G25A A40C C46U,0.598
4,U8C C11G C46U,≤ 0.5
5,U8A G38A A40C C49U U54C C60G,≤ 0.5
6,U8C A15C C27U A45C,≤ 0.5
7,U8A C11U U47G,≤ 0.5
8,U8C C22G C49U U64C,0.679
9,U8C A14U C22G C30U A57C C61A G67A,≤ 0.5
10,U8C C27A,0.791
11,U8C C27U,0.792
12,U8C C27G,0.647
13,U8C A40C C55G,≤ 0.5
14,U8A C24U U47C,0.575
15,U8A G44C A57U,≤ 0.5
16,U8C C27U A40G G44A C62A,≤ 0.5
17,U8C A15C U32C C61U A65U C66U,≤ 0.5
18,U8A A70U,0.813
19,U8C C22G C55G,≤ 0.5
20,U8A C31G C55U G67C,≤ 0.5
21,U8A C29U C31A G38A,≤ 0.5
22,U8A U28C,0.738
23,U8A C24U A40U A42C A45U C61U,≤ 0.5
24,U8A C24U A40U A42C A45U C49U,≤ 0.5

row,Variant,yeast fitness
1,U8C C22U U53A,≤ 0.5
2,U8A A37G G41C A43U,≤ 0.5
3,U8A G18C C27U U32C C66G A70U,≤ 0.5
4,U8A U19G C22U G58A,0.568
5,U8A G10C A20U G41U C62U G68C,0.799
6,U8C A42U C62U A65C,0.534
7,U8A G25A U26A A42C,≤ 0.5
8,U8C C22U,0.768
9,U8C C22A,0.932
10,U8C C11U C34G,≤ 0.5
11,U8A A43C G44C,≤ 0.5
12,U8A G25C A37C A65C,≤ 0.5
13,U8A C61A G67C,0.561
14,U8A G12A A14C A57U G67C,≤ 0.5
15,U8A U32G A36C U47G,≤ 0.5
16,U8A C29G A40G G63A,≤ 0.5
17,U8A A21G,0.681
18,U8A U26C,0.646
19,U8A U26A,0.733
20,U8A U26G,0.666
21,U8A G58A,0.771
22,U8C A40C C62G,≤ 0.5
23,U8A C24U A40U A42C A45U,0.563
24,U8C A42G C49G C62A,≤ 0.5

row,Variant,yeast fitness
1,U8A G18C C24A U32C A69U,0.565
2,U8A G10A G67U,≤ 0.5
3,U8C A42G G68A,0.63
4,U8A C11U C46U,≤ 0.5
5,U8C A14U C22G C30U,0.581
6,U8C A57U,0.788
7,U8C A57G,0.856
8,U8C A57C,0.599
9,U8C A57U C61U,0.536
10,U8C A20G C34G A37G G44A,0.627
11,U8A A42U C62G,≤ 0.5
12,U8C A15C C31A,≤ 0.5
13,U8C A21U G67C A69U,≤ 0.5
14,U8A G9U A42C G52C,≤ 0.5
15,U8C A45U U59C,0.57
16,U8A G17A C24U,0.95
17,U8A C61A A65U,0.554
18,U8C A14C C33A C46A,≤ 0.5
19,U8C A70C,0.922
20,U8A G18C C24A U32C U64C A65G,≤ 0.5
21,U8A C11U A37U U64A,0.545
22,U8A C11A A36G C61G A69G,≤ 0.5
23,U8C A20U A21U U26G C31A U53A A69C,≤ 0.5
24,U8A G10C C11U C24U A42C U47C,0.777

row,Variant,yeast fitness
1,U8C C11U A21G,0.7
2,U8C C22U C34A,0.952
3,U8A G18C G41A,≤ 0.5
4,U8A C11U A15G G63C,≤ 0.5
5,U8C C11A G18C C27G,≤ 0.5
6,U8A C11U C31G G38C A40C G56A,≤ 0.5
7,U8A G10A A43C,0.646
8,U8C A21U U53G A57C,≤ 0.5
9,U8A G38A,0.652
10,U8C A42U C62A C66U,≤ 0.5
11,U8C C22G C27U C49U U64C,≤ 0.5
12,U8C A15U A20C G23A G50C,≤ 0.5
13,U8C C27G C29A A70G,≤ 0.5
14,U8A G18C C27U A65C,≤ 0.5
15,U8C A21G A70G,0.747
16,U8A C29U G51C,0.571
17,U8A G18A U32C,≤ 0.5
18,U8A G12C A21C C27G C31U G52A,0.59
19,U8C C27A A42C,0.532
20,U8A A21C G56C,≤ 0.5
21,U8C A15C A45C,0.674
22,U8A C24G G41C A65G,≤ 0.5
23,U8A G18A,0.578
24,U8C A36G,0.865

row,Variant,yeast fitness
1,U8C A42G A70C,≤ 0.5
2,U8A G9A A37U C46U C61U C66U,≤ 0.5
3,U8A C27A A37U,≤ 0.5
4,U8C A43C,0.939
5,U8A U13A A14C U16A G67A,0.584
6,U8C A15C U32C A69C,≤ 0.5
7,U8A A21U C30U G48A G67C A69U,≤ 0.5
8,U8A A21C C29A G39A U54G G58C,≤ 0.5
9,U8A C29U C33U U53A U59G,≤ 0.5
10,U8A A65C A70U,0.525
11,U8C C24U U26A,0.607
12,U8C A15C A57G A69C,≤ 0.5
13,U8C C24U A45U,0.608
14,U8C A14U C22G C30U U54C,≤ 0.5
15,U8C A14G U32A,0.538
16,U8A U28A C66U,≤ 0.5
17,U8C A45C C46U,0.716
18,U8C A20G C61G,≤ 0.5
19,U8A G18C G25C,≤ 0.5
20,U8A C11U U47G G67A,≤ 0.5
21,U8A G41A A69U,≤ 0.5
22,U8A G18C C27U G51C C55A C62U A65U A69U,0.647
23,U8C A37C,0.892
24,U8C A15C G41A G52C,≤ 0.5

row,Variant,yeast fitness
1,U8C A15U C22U A40C G48C U54C C62U,0.557
2,U8A G25A C29G A37C A65U,≤ 0.5
3,U8A G18C C24A C29U U32C,≤ 0.5
4,U8A U32G A37G G63U A70U,≤ 0.5
5,U8A U13A A14C U16C,≤ 0.5
6,U8A G10A U26G G58A,≤ 0.5
7,U8C C27A A40G C46G C62G,≤ 0.5
8,U8C A21U C24A,≤ 0.5
9,U8C C22U A69C,0.505
10,U8A A40C C46U,≤ 0.5
11,U8A A20U C34U A45C,0.567
12,U8A C34U C55U C66A,≤ 0.5
13,U8A A43U G52C C60A,≤ 0.5
14,U8C A45G,0.906
15,U8A C60A,≤ 0.5
16,U8A C66A G68C,≤ 0.5
17,U8A G12A C22A C31G G58A C61A,≤ 0.5
18,U8A A42C G52C,≤ 0.5
19,U8A C34U U35A C46U A70U,≤ 0.5
20,U8A C22U A69C A70C,0.595
21,U8A G25C A37C C66U,≤ 0.5
22,U8A G9C U47A G68C,≤ 0.5
23,U8A U28A C31G C60A,≤ 0.5
